The source of these data is PMC10099425 (ACS Omega, 2023).

By AUC(0-t) is commonly meant the area under the concentration-time curve up to a stated or last time point. A higher AUC(0-t) goes with high exposure. As usually defined, the Cmax is the maximum level reached in the sampled fluid or tissue. As usually defined, the MRT is a mean duration of stay, worked out from the concentration-time curve. For orientation: Tmax means the time at which the peak concentration occurs. What is called half-life is the time needed for the level to fall by half in the phase considered. Higher therefore signals slow decline.

Series [1] in a line: Diffusion and permeability studies. In kind it is in vitro ADME. As to conditions: after 480 min, PBS pH 6.8, 37 °C, NAR 50 mg/mL in donor.
A short description of series [2]: Pharmacokinetic study after oral administration. Format: in vivo, Wistar rats. As to conditions: male, Wistar, rat, plasma, 50 mg/kg. Summed up: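 Male Wistar rats (220–250 g, 10–12 weeks) were fasted overnight with water ad libitum (n = 6/group). They were dosed orally with the compound as a 0.5% w/v Na-CMC suspension or DES formulation. Retro-orbital blood was drawn at 0, 0.5, 2, 4, 6, 8, 12 and 24 h. Plasma was precipitated with acetonitrile (1:3) and assayed by isocratic C18 HPLC-DAD at 283 nm. Parameters came from PK software; mean ± SD.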

For series [3] the following is noted: cited from earlier work.

Each structure is given as a SMILES string.

As to `C[C@@H]1O[C@@H](O[C@H]2[C@H](Oc3cc(O)c4c(c3)O[C@H](c3ccc(O)cc3)CC4=O)O[C@H](CO)[C@@H](O)[C@@H]2O)[C@H](O)[C@H](O)[C@H]1O` [NAR (pure), 4′,5,7-trihydroxyflavanone 7-rhamnoglucoside], the “amount of NAR diffused” value in series [1] was determined as 30.78 ± 3.4 % w/v. In addition, in series [2], the exposure AUC(0-t) came to 226 ± 4.2 ng·h/mL, the Cmax came to 31.2 ± 2.3 ng/mL, the MRT is 6.46 ± 1.7 h and the time to peak (Tmax) was determined as 4.1 ± 0.6 h. In series [2], this compound showed a half-life of 3.43 ± 1.1 h. The elimination half-life in series [3] is 3.64 ± 3.0 h.
